In ChEMBL document CHEMBL1148746, “Functional characterization of Tet-AMPA [tetrazolyl-2-amino-3-(3-hydroxy-5-methyl- 4-isoxazolyl)propionic acid] analogues at ionotropic glutamate receptors GluR1-GluR4. The molecular basis for the functional selectivity profile of 2-Bn-Tet-AMPA” (J Med Chem, 2007):

Legend:
[1] = target: Glutamate receptor 3 (Rattus norvegicus) (UniProt P19492); assay: Agonist activity at GluR3 expressed in HEK293 cells by Fluo-4/Ca2+ assay
[2] = target: Glutamate receptor 4 (Rattus norvegicus) (UniProt P19493); assay: Agonist activity at GluR4 expressed in HEK293 cells relative to S-Glutamate by Fluo-4/Ca2+ assay
Sequence of Glutamate receptor 4 (Rattus norvegicus) (P19493 whole entry, looked up): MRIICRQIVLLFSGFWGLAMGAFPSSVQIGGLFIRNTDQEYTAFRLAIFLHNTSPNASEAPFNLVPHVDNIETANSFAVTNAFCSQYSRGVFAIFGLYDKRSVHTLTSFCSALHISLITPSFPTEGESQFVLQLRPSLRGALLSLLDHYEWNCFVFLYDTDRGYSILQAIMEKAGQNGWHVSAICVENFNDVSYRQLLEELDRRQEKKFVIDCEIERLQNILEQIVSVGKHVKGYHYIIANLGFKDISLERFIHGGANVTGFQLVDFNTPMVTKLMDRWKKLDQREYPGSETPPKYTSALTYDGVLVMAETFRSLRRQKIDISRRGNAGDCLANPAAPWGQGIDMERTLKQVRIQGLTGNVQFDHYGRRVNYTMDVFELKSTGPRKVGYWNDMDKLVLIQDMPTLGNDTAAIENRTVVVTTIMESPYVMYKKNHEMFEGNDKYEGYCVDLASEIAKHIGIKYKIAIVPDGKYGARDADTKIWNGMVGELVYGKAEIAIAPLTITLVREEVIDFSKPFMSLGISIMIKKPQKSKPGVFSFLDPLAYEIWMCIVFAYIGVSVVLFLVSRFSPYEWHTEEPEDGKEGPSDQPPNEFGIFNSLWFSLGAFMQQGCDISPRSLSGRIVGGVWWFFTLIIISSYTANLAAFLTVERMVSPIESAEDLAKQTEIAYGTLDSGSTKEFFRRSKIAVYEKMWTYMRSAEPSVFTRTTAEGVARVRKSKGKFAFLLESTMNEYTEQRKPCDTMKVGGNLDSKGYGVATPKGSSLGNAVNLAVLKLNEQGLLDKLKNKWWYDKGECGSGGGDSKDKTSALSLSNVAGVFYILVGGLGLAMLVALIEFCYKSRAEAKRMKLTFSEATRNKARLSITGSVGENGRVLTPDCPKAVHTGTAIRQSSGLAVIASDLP

[3] = target: Glutamate receptor 2 (Rattus norvegicus) (UniProt P19491); assay: Agonist activity at GluR2Q expressed in HEK293 cells by Fluo-4/Ca2+ assay
Sequence of Glutamate receptor 2 (Rattus norvegicus) (P19491 whole entry, looked up): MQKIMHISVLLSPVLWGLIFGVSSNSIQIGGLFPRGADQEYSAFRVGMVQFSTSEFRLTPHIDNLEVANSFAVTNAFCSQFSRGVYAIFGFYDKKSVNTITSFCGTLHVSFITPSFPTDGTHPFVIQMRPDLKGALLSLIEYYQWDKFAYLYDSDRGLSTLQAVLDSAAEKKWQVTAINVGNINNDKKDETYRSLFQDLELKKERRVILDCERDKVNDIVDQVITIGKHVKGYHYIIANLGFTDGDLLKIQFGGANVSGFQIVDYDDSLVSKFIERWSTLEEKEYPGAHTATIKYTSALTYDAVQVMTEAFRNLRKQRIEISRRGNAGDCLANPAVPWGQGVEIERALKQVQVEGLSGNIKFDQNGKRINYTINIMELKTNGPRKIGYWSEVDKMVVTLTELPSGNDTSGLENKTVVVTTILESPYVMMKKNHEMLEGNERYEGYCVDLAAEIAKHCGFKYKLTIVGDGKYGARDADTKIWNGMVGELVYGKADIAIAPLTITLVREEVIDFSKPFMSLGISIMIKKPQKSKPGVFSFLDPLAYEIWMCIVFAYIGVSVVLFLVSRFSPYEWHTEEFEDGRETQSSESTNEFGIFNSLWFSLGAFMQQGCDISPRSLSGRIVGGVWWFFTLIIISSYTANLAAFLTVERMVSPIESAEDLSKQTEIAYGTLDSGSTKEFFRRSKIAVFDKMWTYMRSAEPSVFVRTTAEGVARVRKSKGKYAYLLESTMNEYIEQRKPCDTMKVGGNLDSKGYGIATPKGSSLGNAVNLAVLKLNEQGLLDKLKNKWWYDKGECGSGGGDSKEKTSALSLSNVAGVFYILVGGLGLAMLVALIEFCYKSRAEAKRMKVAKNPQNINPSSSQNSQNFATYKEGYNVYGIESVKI

[4] = target: Glutamate receptor 1 (Rattus norvegicus) (UniProt P19490); assay: Agonist activity at GluR1 expressed in HEK293 cells by Fluo-4/Ca2+ assay
Sequence of Glutamate receptor 1 (Rattus norvegicus) (P19490 whole entry, looked up): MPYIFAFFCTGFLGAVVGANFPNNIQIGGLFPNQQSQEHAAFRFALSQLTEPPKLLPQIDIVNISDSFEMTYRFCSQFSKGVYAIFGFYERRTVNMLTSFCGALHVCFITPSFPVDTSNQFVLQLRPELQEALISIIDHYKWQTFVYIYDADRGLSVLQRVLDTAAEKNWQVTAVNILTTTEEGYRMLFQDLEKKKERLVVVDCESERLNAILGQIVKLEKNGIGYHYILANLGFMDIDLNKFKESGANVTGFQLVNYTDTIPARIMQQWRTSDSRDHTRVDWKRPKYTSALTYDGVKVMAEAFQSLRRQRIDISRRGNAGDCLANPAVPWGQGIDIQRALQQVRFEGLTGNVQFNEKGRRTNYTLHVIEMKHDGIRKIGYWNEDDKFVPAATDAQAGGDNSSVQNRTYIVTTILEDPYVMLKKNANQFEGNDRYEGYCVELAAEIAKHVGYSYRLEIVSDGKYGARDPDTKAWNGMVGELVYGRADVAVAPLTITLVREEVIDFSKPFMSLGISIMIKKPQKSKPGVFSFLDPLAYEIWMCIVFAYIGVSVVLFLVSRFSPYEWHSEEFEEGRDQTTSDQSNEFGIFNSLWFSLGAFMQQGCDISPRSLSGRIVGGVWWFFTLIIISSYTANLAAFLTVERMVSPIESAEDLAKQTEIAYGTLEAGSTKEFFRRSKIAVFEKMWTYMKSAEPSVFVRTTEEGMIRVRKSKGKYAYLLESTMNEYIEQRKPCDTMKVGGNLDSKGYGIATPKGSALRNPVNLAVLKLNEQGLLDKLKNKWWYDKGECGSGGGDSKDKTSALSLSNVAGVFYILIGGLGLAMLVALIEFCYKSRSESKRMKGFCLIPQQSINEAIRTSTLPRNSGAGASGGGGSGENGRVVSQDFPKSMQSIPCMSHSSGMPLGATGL

[5] = target: Glutamate receptor 1 (Rattus norvegicus) (UniProt P19490); assay: Agonist activity at GluR1 expressed in HEK293 cells relative to S-Glutamate by Fluo-4/Ca2+ assay
[6] = target: Glutamate receptor 4 (Rattus norvegicus) (UniProt P19493); assay: Agonist activity at GluR4 expressed in HEK293 cells by Fluo-4/Ca2+ assay
[7] = target: Glutamate receptor 3 (Rattus norvegicus) (UniProt P19492); assay: Agonist activity at GluR3 expressed in HEK293 cells relative to S-Glutamate by Fluo-4/Ca2+ assay
[8] = Agonist activity at GluR1 M686V/I687 mutant expressed in HEK293 cells by Fluo-4/Ca2+ assay; type: functional, cell-based; conditions: Homo sapiens
Outline: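 Rat GluR1i mutants, cDNA sequence-verified, transiently transfected into HEK293 cells and kept 2-3 weeks under 3 mg/mL G-418 selection to make polyclonal cells. Cells were plated 16-24 h ahead, loaded with Fluo-4/AM for 1 h at 37 °C, then held in HBSS with 20 mM HEPES, 10 mM CaCl2, 2.5 mM probenecid and 100 µM CTZ, pH 7.4. Fluorescence (ex 485/em 520 nm) was read up to 60 s after agonist addition.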

[9] = test system: Glutamate receptor 1 (Homo sapiens), P42261 [D417S,M704V,I705A]; assay: Agonist activity at GluR1 D399S/M686V/I687A mutant expressed in Xenopus oocyte cells relative to S-Glutamate; type: functional, cell-based
Sequence of Glutamate receptor 1 (Homo sapiens), P42261 [D417S,M704V,I705A] (P42261 whole entry D417S/M704V/I705A): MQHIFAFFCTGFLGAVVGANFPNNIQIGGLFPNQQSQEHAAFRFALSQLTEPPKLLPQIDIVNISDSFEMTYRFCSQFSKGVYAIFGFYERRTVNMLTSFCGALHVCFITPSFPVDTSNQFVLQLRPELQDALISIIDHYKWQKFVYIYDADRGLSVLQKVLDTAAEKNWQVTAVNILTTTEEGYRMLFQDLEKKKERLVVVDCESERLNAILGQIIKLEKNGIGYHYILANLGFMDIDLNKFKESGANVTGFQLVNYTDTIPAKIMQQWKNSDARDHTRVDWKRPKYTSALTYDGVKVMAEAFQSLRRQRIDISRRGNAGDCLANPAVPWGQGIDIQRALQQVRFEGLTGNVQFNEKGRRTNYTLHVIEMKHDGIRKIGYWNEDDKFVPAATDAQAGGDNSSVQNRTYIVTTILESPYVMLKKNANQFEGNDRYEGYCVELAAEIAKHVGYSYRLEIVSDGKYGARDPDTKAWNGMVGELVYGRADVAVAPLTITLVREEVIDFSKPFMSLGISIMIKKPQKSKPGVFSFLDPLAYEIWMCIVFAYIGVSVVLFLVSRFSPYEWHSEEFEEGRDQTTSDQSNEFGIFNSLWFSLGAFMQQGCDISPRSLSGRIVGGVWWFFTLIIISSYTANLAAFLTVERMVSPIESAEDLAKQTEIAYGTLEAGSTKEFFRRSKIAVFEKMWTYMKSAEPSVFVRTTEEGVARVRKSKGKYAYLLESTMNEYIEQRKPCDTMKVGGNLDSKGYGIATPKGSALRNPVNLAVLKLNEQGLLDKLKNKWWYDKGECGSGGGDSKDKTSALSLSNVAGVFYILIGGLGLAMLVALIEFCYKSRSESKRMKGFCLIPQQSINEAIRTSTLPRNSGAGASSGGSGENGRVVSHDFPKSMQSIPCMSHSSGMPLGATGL
Outline: (§1)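 Rat GluR1i mutant or GluR4i cRNA expressed in Xenopus oocytes, recorded by two-electrode voltage clamp 2-3 days after injection. Low-Ca2+ Ringer's (115 mM NaCl, 0.1 mM CaCl2, pH 7.5) was used, with 30 s pretreatment and continuous application of 100 µM CTZ. Peak currents were normalized to 1000 µM glutamate + 100 µM CTZ and fitted to the Hill equation; n = 3.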

[10] = target: Glutamate receptor 4 (Homo sapiens) (UniProt P48058); assay: Agonist activity at GluR4 expressed in Xenopus oocyte cells relative to S-Glutamate; type: functional, cell-based
Outline: as §1

Sequence of Glutamate receptor 3 (Rattus norvegicus) (P19492 whole entry, looked up): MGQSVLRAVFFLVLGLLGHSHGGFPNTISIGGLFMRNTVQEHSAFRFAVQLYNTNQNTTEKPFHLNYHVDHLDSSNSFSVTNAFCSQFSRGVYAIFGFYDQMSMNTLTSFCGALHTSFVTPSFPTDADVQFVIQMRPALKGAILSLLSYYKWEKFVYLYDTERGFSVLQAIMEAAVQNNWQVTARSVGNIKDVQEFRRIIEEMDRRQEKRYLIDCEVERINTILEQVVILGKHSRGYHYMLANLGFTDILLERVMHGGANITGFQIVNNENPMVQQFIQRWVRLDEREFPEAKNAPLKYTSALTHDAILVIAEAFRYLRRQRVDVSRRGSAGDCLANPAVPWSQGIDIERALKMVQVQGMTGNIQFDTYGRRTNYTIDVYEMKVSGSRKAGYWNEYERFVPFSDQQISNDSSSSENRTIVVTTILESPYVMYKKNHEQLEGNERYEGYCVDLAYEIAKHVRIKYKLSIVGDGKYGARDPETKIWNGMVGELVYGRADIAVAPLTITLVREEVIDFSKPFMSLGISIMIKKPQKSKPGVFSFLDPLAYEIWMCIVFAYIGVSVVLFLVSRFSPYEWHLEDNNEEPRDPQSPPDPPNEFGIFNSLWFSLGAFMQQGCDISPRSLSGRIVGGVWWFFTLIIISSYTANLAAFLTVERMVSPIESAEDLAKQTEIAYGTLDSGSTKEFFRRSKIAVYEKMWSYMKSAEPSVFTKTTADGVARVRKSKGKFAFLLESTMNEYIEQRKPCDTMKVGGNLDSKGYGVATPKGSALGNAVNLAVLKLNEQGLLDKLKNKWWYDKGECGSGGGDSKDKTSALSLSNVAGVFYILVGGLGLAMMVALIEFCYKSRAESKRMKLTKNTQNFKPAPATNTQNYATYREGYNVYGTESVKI

For `CC(C)n1nnc(-c2onc(O)c2CC(N)C(=O)O)n1` (racemic), the EC50 ([1]; read-out: EC50) was 700 µM, the RUmax [2] was 83% and the EC50 [3] was 1000 µM. The EC50 [4] was 550 µM, the RUmax [5] was 73% and the EC50 ([6]; read-out: EC50) was 160 µM. For the same compound, the RUmax [7] was 73%.

In the case of `Cn1nnnc1-c1onc(O)c1CC(N)C(=O)O` (racemic), the EC50 ([1]; read-out: EC50) is reported as > 3000 µM, the RUmax [2] is reported as 79% and the EC50 [3] is reported as > 3000 µM. The EC50 [4] was > 3000 µM, the EC50 ([6]; read-out: EC50) was 3000 µM and the RUmax [7] was 22%.

`CCn1nnc(-c2o[nH]c(=O)c2CC(N)C(=O)O)n1` (racemic) gave an EC50 ([1]; read-out: EC50) of 18 µM, an EC50 ([1]; read-out: Log EC50 (converted)) of 15.8 µM and an EC50 [3] of 52 µM. It also gave an EC50 [4] of 42 µM and an EC50 ([6]; read-out: EC50) of 4 µM.

Work on `CCCn1nnc(-c2onc(O)c2CC(N)C(=O)O)n1` (racemic) yielded an EC50 ([1]; read-out: EC50) of 450 µM, an EC50 ([1]; read-out: Log EC50 (converted)) of 398 µM and an RUmax [2] of 97%. For the same compound, the EC50 [3] was 830 µM, the EC50 [4] was 480 µM and the RUmax [5] was 82%. For the same compound, the EC50 ([6]; read-out: EC50) was 79 µM, the EC50 ([6]; read-out: Log EC50 (converted)) was 63.1 µM and the RUmax [7] was 85%.

In the case of `NC(Cc1c(O)noc1-c1nnn(Cc2ccccc2)n1)C(=O)O` (racemic), the EC50 ([8]; read-out: EC50) is reported as 500 µM, the RUmax [9] is reported as 60% and the RUmax [10] is reported as 63%.

For `CCn1nnc(-c2onc(O)c2CC(N)C(=O)O)n1` (racemic), the RUmax [2] was 94%, the RUmax [5] was 83% and the RUmax [7] was 95%.

Compound `N[C@@H](CCC(=O)O)C(=O)O` [GLUTAMIC ACID] has an EC50 ([8]; read-out: EC50) of 76 µM and an EC50 ([8]; read-out: Log EC50 (converted)) of 79.4 µM.
